≈ marks a conversion by molar mass, not a printed value.
What was measured:
[1] = biological target: T1, Cytochrome P450 1A2 (Homo sapiens, UniProt P05177); experiment: Inhibition of CYP1A2 in human liver microsomes; format: ADME
T1 sequence (P05177 whole entry): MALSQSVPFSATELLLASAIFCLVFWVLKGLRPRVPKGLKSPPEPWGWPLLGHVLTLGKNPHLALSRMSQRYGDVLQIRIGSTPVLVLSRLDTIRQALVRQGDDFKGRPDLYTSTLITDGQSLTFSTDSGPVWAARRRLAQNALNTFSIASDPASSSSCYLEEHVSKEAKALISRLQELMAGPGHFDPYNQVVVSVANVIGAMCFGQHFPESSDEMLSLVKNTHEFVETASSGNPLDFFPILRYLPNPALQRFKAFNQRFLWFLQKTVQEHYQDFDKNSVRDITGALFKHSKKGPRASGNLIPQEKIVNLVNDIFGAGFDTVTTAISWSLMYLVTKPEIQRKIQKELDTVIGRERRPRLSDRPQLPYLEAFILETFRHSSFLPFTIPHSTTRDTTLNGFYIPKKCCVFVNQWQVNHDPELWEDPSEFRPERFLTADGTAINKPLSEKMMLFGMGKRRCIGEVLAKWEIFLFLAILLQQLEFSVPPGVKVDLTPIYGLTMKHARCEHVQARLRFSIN
Method in brief: (§1)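 CYP1A2, 2C9, 2D6 and 3A4 inhibition measured together in a cocktail assay with human liver microsomes and known probe substrates; IC50 determined.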

[2] = biological target: Metabotropic glutamate receptor 1 (Rattus norvegicus, UniProt P23385); experiment: Positive allosteric modulator activity at rat mGlu1 receptor expressed in HEK293 cells assessed as glutamate-induced calcium mobilization treated 140s prior to glutamate challenge by fluorescence assay; format: functional, cell-based
Method in brief: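 HEK293 cells stably expressing rat mGlu1, 20000 cells/well, Fluo-4AM calcium flux. Vehicle or 10 µM compound (final) added, then a glutamate concentration–response curve 140 s later.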

[3] = Kinetic solubility of the compound in buffer at pH 2; format: physicochemical
Method in brief: (§2)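 Kinetic aqueous solubility measured in buffers at pH 2, 4 and 7.4.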

[4] = test system: Rattus norvegicus; experiment: Antipsychotic activity in po dosed Sprague-Dawley rat assessed as reversal of amphetamine-induced hyperlocomotion administered for 30 mins prior to amphetamine challenge for 60 mins; format: functional, organism-based
Method in brief: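 Male Sprague–Dawley rats (250–375 g), food-deprived overnight, habituated 30 min in locomotor chambers. Compound given po (3–100 mg/kg in 20% HP-β-CD, pH 6–7, ≤10 mL/kg) 30 min before amphetamine 1 mg/kg sc, then monitored 60 min (120 min total). Photobeam breaks over 60–120 min give percent reversal against the vehicle+amphetamine group, mean ± SE, n = 6–8.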

[5] = Cmax in Sprague-Dawley rat at 10 mg/kg, po; format: ADME, organism-based; set-up: dose 10 mg/kg, route oral; details: in vivo
[6] = Drug uptake in Sprague-Dawley rat brain at 56.6 mg/kg, po after 1.5 hrs by LC-MS/MS analysis; format: ADME, organism-based; set-up: dose 56.6 mg/kg, route oral; details: read-out: Drug uptake
Method in brief: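 Male Sprague–Dawley rats (250–375 g), fasted overnight, were dosed orally at 56.6 mg/kg in 20% HP-β-cyclodextrin (pH 6–7) during an amphetamine hyperlocomotion screen. Brain and plasma were taken at 1.5 h. Brain was homogenized in 70:30 2-propanol:water, and samples were diluted in acetonitrile with 50 nM carbamazepine internal standard. Analysis was C18 gradient LC-ESI-MS/MS against a standard curve.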

[7] = test system: Rattus norvegicus; experiment: Toxicity in Sprague-Dawley rat assessed as autonomic nervous system deficit at 100 mg/kg, po measured up to 4 hrs by irwin neurological test; format: organism-based; set-up: dose 100 mg/kg, route oral; details: in vivo
Method in brief: (§3)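 Male Sprague–Dawley rats (250–300 g) scored at baseline, then given vehicle (20% HP-β-CD) or 100 mg/kg po (n = 6 each). Modified Irwin battery repeated at 30 min, 1 h and 4 h; each end point scored 0, 1 or 2; significance taken at p ≤ 0.05.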

[8] = biological target: Metabotropic glutamate receptor 7 (Rattus norvegicus, UniProt P35400); experiment: Positive allosteric modulator activity at rat mGlu7 receptor expressed in HEK293 cells assessed as L-AP4-induced GIRK channel-mediated thallium flux treated 140s prior to L-AP4 challenge by fluorescence analysis; format: cell-based
Method in brief: (§4)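 HEK293-GIRK cells expressing rat mGlu2, 3, 4, 6, 7 or 8, 15000 cells/well. Vehicle or 10 µM compound added, then 140 s later a glutamate CRC (L-AP4 for mGlu7) in thallium buffer (12 mM thallium sulfate, 10 mM HEPES). Thallium flux through GIRK read by fluorescence.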

[9] = Tmax in Sprague-Dawley rat at 10 mg/kg, po; format: ADME, organism-based; set-up: dose 10 mg/kg, route oral; details: in vivo
[10] = Kinetic solubility of the compound in buffer at pH 7.4; format: physicochemical; method in brief: as §2
[11] = biological target: Cytochrome P450 3A4 (Homo sapiens, UniProt P08684); experiment: Inhibition of CYP3A4 in human liver microsomes; format: ADME; method in brief: as §1
[12] = Half life in rat at 1 mg/kg, iv and 10 mg/kg, po; format: ADME, organism-based; details: in vivo
Method in brief: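 Rat pharmacokinetics with 1 mg/kg IV and 10 mg/kg PO dosing; oral arm given in 0.5% methyl cellulose (1 mg/mL, noncrossover) to male Sprague–Dawley rats.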

[13] = test system: Rattus norvegicus; experiment: Antipsychotic activity in Sprague-Dawley rat assessed as reversal of amphetamine-induced hyperlocomotion at 100 mg/kg, po administered for 30 mins prior to amphetamine challenge for 60 mins; format: functional
Method in brief: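 Male Sprague–Dawley rats (250–375 g), food-deprived the evening before, were habituated 30 min in locomotor chambers. They were then dosed po with vehicle (20% HP-β-CD in water, pH 6–7, max 10 mL/kg) or test article, followed 30 min later by amphetamine 1 mg/kg sc, n = 6–8 per group. Photobeam breaks were counted per 5 min over 120 min. Percent reversal used t = 60–120 totals versus the vehicle + amphetamine group, reported as mean ± SE.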

[14] = Solubility of the compound in fasted simulated intestinal fluid at pH 7.2 after 24 hrs; format: ADME; details: simulated gi fluid, pH 7.2, 24 h
Method in brief: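 Solubility in fasted simulated intestinal fluid (FaSSIF), pH 7.2.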

[15] = biological target: Cytochrome P450 2C9 (Homo sapiens, UniProt P11712); experiment: Inhibition of CYP2C9 in human liver microsomes; format: ADME; method in brief: as §1
[16] = test system: Rattus norvegicus; experiment: Toxicity in Sprague-Dawley rat assessed as somatomotor nervous system deficit at 100 mg/kg, po measured up to 4 hrs by irwin neurological test; format: organism-based; set-up: dose 100 mg/kg, route oral; details: in vivo; method in brief: as §3
[17] = test system: Rattus norvegicus; experiment: Toxicity in Sprague-Dawley rat assessed as motor output at 30 to 100 mg/kg, po after 30 mins by rotarod test; format: organism-based; set-up: dose 30-100 mg/kg, route oral; details: in vivo, 0.5 h
Method in brief: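 Male Sprague–Dawley rats (250–300 g) trained twice on a 20 rpm rotarod (120 s trials); animals below 85 s at baseline were excluded. Rats received 30, 56.6 or 100 mg/kg po in 20% HP-β-CD or vehicle (n = 6) and were tested 30 min later in a 120 s trial; time on the rod was recorded, with a 120 s cutoff.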

[18] = biological target: Metabotropic glutamate receptor 4 (Rattus norvegicus, UniProt P31423); experiment: Positive allosteric modulator activity at rat mGlu4 receptor expressed in HEK293 cells assessed as glutamate-induced GIRK channel-mediated thallium flux treated 140s prior to gluatamate challenge by fluorescence analysis; format: cell-based; method in brief: as §4
[19] = test system: Rattus norvegicus; experiment: AUC (0 to 24 hrs) in Sprague-Dawley rat plasma at 10 mg/kg, po; format: ADME, organism-based; set-up: time < 24 hr, dose 10 mg/kg, route oral; details: in vivo

Sequence of Cytochrome P450 3A4 (P08684 whole entry): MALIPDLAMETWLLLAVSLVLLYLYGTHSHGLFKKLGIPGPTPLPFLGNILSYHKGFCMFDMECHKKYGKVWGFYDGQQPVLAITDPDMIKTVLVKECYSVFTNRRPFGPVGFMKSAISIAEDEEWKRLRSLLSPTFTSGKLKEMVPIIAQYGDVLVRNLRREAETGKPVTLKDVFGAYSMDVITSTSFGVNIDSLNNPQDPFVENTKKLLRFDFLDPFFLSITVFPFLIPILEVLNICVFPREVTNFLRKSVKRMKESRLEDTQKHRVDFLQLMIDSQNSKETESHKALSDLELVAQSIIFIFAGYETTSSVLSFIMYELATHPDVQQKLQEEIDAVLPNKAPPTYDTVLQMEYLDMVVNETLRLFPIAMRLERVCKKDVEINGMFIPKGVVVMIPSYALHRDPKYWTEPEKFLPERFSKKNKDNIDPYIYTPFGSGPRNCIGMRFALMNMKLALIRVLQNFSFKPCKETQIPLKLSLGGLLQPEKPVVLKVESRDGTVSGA
Sequence of Cytochrome P450 2C9 (P11712 whole entry): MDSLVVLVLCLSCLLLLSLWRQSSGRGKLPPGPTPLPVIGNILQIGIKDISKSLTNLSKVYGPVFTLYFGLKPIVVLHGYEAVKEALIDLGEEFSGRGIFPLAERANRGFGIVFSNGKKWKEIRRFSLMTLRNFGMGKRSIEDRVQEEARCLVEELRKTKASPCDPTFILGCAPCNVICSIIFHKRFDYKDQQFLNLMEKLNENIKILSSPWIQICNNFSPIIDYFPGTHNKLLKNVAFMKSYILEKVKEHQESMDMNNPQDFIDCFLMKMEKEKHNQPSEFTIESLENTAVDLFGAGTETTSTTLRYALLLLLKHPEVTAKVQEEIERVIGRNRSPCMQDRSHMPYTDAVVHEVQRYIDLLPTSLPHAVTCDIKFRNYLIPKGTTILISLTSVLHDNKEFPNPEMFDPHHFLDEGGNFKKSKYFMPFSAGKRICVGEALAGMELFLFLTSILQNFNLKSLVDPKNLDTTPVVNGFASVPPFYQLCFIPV
Sequence of Metabotropic glutamate receptor 1 (P23385 whole entry): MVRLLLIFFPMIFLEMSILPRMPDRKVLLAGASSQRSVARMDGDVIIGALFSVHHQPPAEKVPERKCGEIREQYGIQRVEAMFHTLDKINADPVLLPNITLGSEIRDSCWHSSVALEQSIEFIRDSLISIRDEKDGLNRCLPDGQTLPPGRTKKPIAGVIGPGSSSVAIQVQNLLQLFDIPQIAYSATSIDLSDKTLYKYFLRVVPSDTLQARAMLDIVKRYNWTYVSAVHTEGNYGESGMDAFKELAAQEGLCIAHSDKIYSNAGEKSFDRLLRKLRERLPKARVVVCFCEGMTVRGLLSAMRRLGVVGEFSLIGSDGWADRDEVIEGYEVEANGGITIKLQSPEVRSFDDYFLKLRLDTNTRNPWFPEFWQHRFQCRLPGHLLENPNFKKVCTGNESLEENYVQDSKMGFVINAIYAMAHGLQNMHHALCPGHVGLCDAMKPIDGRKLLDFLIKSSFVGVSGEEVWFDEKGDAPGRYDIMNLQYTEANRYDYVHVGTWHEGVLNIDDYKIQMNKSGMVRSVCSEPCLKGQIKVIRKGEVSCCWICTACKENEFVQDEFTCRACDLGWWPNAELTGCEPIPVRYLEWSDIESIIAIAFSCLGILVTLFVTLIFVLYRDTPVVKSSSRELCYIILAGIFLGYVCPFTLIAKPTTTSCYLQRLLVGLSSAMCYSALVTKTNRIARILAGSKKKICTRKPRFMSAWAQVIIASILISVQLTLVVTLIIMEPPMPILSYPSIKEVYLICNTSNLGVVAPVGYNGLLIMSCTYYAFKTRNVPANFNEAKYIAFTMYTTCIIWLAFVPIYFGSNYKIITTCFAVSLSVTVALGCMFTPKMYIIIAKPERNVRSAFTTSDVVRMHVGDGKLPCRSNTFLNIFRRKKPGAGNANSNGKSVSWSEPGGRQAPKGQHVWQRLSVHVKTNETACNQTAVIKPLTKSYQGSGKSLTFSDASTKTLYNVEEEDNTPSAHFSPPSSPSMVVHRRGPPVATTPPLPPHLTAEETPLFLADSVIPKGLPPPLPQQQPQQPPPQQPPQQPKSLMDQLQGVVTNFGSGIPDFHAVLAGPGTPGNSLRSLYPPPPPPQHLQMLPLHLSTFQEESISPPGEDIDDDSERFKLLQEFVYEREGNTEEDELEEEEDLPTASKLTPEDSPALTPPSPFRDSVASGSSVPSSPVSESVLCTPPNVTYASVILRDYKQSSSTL
Sequence of Metabotropic glutamate receptor 4 (P31423 whole entry): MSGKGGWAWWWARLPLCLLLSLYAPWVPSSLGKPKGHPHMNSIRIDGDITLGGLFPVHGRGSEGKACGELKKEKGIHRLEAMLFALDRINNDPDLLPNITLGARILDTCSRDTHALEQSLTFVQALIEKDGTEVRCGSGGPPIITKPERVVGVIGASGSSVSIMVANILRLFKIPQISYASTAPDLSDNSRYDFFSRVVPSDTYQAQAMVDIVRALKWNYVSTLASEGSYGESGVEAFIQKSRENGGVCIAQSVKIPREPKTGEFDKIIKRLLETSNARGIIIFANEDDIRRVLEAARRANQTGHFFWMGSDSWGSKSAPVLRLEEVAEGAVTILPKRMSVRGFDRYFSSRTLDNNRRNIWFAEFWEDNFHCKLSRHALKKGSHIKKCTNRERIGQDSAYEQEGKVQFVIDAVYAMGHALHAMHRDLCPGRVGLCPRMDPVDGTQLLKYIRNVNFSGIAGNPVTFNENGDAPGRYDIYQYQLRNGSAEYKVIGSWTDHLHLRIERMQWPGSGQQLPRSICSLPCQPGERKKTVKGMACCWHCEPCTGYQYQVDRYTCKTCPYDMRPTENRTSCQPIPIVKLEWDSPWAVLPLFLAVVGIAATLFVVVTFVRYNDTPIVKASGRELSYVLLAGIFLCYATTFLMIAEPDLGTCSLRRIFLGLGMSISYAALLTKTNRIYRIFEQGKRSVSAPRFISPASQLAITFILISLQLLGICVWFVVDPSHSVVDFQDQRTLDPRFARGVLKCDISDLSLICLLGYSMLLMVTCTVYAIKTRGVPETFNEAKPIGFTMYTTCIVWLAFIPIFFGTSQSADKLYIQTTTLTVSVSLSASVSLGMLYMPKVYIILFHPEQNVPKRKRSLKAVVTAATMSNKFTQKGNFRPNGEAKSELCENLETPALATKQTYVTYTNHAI
Sequence of Metabotropic glutamate receptor 7 (P35400 whole entry): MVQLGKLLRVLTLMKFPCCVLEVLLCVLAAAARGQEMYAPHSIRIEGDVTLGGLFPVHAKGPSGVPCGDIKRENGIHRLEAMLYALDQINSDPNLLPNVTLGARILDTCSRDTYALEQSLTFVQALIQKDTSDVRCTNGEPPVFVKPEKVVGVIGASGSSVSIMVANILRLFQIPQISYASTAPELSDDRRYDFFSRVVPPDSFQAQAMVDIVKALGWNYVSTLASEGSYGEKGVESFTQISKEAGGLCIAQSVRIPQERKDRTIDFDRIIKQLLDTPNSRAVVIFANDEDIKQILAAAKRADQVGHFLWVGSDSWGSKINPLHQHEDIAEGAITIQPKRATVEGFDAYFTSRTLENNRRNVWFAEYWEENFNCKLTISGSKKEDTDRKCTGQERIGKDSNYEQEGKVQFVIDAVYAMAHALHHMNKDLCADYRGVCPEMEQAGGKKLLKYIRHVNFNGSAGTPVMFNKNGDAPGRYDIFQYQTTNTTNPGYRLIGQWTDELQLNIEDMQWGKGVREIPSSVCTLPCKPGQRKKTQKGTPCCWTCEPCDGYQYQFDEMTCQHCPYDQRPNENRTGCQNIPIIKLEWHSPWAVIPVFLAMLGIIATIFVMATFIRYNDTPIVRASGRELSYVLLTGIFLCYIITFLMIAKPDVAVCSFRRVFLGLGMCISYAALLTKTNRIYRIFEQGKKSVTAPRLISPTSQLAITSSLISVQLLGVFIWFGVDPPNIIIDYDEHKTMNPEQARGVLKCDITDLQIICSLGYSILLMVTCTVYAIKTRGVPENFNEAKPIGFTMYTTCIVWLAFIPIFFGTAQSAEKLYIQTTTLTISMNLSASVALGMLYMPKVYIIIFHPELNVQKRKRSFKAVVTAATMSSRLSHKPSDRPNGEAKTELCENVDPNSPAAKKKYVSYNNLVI

Q: What does the source list for `O=C1NCCc2nc(OCc3cccc(F)c3)ccc21`?
A: IC50 [1]: 25.7 µM; EC50 [2]: > 10 µM; Kinetic_solubility [3]: 38 µM; inhibition [4]: Dose-dependent effect; Cmax [5]: 3.36 µM; concentration at 1.5 h [6]: 16.6 µM; Activity [7]: Non-toxic; EC50 [8]: > 10 µM; Tmax [9]: 30 min; Kinetic_solubility [10]: 28 µM; IC50 [11]: > 30 µM; half-life [12]: 18 min; inhibition in vivo at 100 mg/kg [13]: 55%; solubility [14]: 31 µg/mL (≈ 114 µM); IC50 [15]: > 30 µM; Activity [16]: Non-toxic; Activity [17]: Non-toxic; EC50 [18]: > 10 µM; AUC [19]: 6.2 µM·h
